The values that follow come from ChEMBL document CHEMBL5678814, “Novel Mps1 Kinase Inhibitors with Potent Antitumor Activity” (Mol Cancer Ther, 2016).

The source made the active and inactive calls. The calls are words filed in the database; no cut-off is given here.

A short description of data set [1]: Toxicity in human A2780cis cells xenografted female athymic NMRI mouse model assessed as change in body weight at 5 mg/kg, po administered twice daily intermittent for 2 days on/5 days off. Type of data set: organism-based. Particulars: in vivo, 168 h, time 7 day. The essentials:
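A2780cis cells (2×10^6 in 100% Matrigel) implanted s.c. in athymic mice. Treatment started at ~30 mm2. Oral dosing twice daily, 2 days on/5 days off, with PEG 400/ethanol/Solutol vehicle controls. Dose based on individual body weight. Body weight monitored two to three times weekly as toxicity measure; >20% loss deemed toxic.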

Another data set has as its system Caov-3 cell line. As to the kind of experiment: Antiproliferative activity against human Caov-3 cell line assessed as cell growth inhibition incubated for 96 hrs by crystal violet staining. The settings on record: Caov-3, 96 h.
Data set [2] can be described thus: Volume of distribution at steady state in female CD1 mouse plasma at 1 mg/kg, iv measured after 24 hrs by LC/-MS/MS analysis. In kind it is ADME, organism-based. The settings on record: read-out: Vdss. The essentials:
(§1)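 Female CD1 mice received a single iv bolus of 1.0 mg/kg in 50% PEG 400, 10% ethanol and 40% water. Plasma was sampled at 2, 5, 15, 30 and 45 min and at 1, 2, 4, 6, 8 and 24 h, precipitated with ice-cold acetonitrile (1:5), and supernatants were quantified by LC/MS-MS. Parameters were estimated from plasma concentration data, with AUC by the log-linear trapezoidal rule.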

A short description of data set [3]: Clearance in female CD1 mouse blood at 1 mg/kg, iv measured after 24 hrs by LC/-MS/MS analysis. Type of data set: ADME, organism-based. In short, it runs like this: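 Single dose to female mice, i.v. as bolus (1.0 mg/kg) or oral (1 mg/kg), in 50% PEG 400/10% ethanol/40% water. Plasma sampled up to 24 h: 2 min–24 h after i.v., 8 min–24 h after p.o. Samples precipitated with ice-cold acetonitrile (1:5) and analysed by LC/MS-MS. AUC by log-linear trapezoidal rule; Cmax and Tmax read directly from the profiles.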

For another data set, the system named is SUM149PT. Nature of the data set: Synergistic antitumor activity against human SUM149 cells xenografted female athymic NMRI mouse model assessed as MTD at 1.5 mg/kg,po administered twice daily intermittent for 2 days on/5 days off measured after 48 days treatment in the presence of paclitaxel relative to control. The settings on record: time 48 day.
The nature of data set [4]: Half life in female CD1 mouse plasma at 1 mg/kg, iv measured after 24 hrs by LC/-MS/MS analysis. Type of data set: ADME, organism-based. The essentials:
as §1

The nature of data set [5]: Tmax in male Wistar rat plasma at 0.5 mg/kg, po measured after 24 hrs by LC/-MS/MS analysis. Type of data set: ADME, organism-based. The essentials:
(§2)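 Male Wistar rats given 0.5 mg/kg orally. Plasma collected from 8 min to 24 h, precipitated with ice-cold acetonitrile (1:5), and analysed by LC/MS-MS. Cmax and Tmax read directly from concentration–time profiles.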

Data set [6] is described as follows: Tmax in female NMRI mouse plasma at 1 mg/kg, po measured after 24 hrs by LC/-MS/MS analysis.
Data set [7] in a line: Clearance in male Wistar rat blood at 0.5 mg/kg, iv measured after 24 hrs by LC/-MS/MS analysis. In kind it is ADME, organism-based.
For data set [8], the system named is KATO III stomach cancer cell line. Nature of the data set: Antiproliferative activity against human KATO III stomach cancer cell line assessed as cell growth inhibition incubated for 96 hrs by MTS assay. Type of data set: functional, cell-based.
Data set [9] is described as follows: Antitumor activity against human A2780cis cells xenografted female athymic NMRI mouse model assessed as T/C ratio at 5 mg/kg, po administered twice daily intermittent for 2 days on/5 days off. In kind it is functional. Particulars: time 7 day.
For the next data set, the system named is NCI-H1299. As to the kind of experiment: Synergistic antitumor activity against human NCI-H1299 cells xenografted female athymic NMRI mouse model assessed as MTD at 3 mg/kg,po administered twice daily intermittent for 2 days on/5 days off in the presence of paclitaxel relative to control. In kind it is functional. The settings on record: time 7 day.
The subject of a further data set is LXF-289 cell line. Nature of the data set: Antiproliferative activity against human LXF-289 cell line assessed as cell growth inhibition incubated for 96 hrs by crystal violet staining. Particulars: LXF-289, 96 h.
Data set [10] is described as follows: Volume of distribution at steady state in male Wistar rat plasma at 0.5 mg/kg, iv measured after 24 hrs by LC/-MS/MS analysis. In kind it is ADME, organism-based. The settings on record: read-out: Vdss.
Data set [11] can be described thus: Synergistic toxicity in human NCI-H1299 cells xenografted female athymic NMRI mouse model assessed as body weight loss at 3 mg/kg,po administered twice daily intermittent for 2 days on/5 days off in the presence of paclitaxel relative to control. Type of data set: organism-based. The settings on record: in vivo, 168 h, time 7 day. In short, it runs like this: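 NCI-H1299 cells (3×10^6 in 100% Matrigel) implanted s.c. in the inguinal region of athymic mice. Treatment started on day 8 at ~30 mm2. Mps1 inhibitor given p.o. 3 mg/kg twice daily, 2 days on/5 off. Paclitaxel i.v. 20 mg/kg once weekly, given within 1 h of the inhibitor on the same day. Body weight tracked two to three times weekly; >20% loss deemed toxic.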

The nature of data set [12]: Oral bioavailability in female NMRI mouse plasma at 1 mg/kg measured after 24 hrs by LC/-MS/MS analysis.
A short description of data set [13]: Cmax in female NMRI mouse plasma at 1 mg/kg, po measured after 24 hrs by LC/-MS/MS analysis.
The nature of data set [14]: Half life in male Wistar rat plasma at 0.5 mg/kg, iv measured after 24 hrs by LC/-MS/MS analysis. Type of data set: ADME, organism-based.
Data set [15] is described as follows: Oral bioavailability in male Wistar rat plasma at 0.5 mg/kg measured after 24 hrs by LC/-MS/MS analysis. In kind it is ADME, organism-based.
Data set [16] in a line: Antitumor activity against human A2780cis cells implanted female athymic NMRI mouse model assessed as reduction in KNL1 at Thr-875 phosphorylation at 2 mg/kg,po administered for 2 days by immunohistochemical staining relative to control. Type of data set: functional. More on the design: scale not given: the % may be the effect or the level left. The settings on record: time 2 day.

Data set [17] in a line: Cmax in male Wistar rat plasma at 0.5 mg/kg, po measured after 24 hrs by LC/-MS/MS analysis. In kind it is ADME, organism-based. In short, it runs like this: as §2
Data set [18] is described as follows: Antitumor activity against human A2780cis cells implanted female athymic NMRI mouse model assessed as reduction in KNL1 at Thr-875 phosphorylation at 4 mg/kg,po administered for 2 days by immunohistochemical staining relative to control. In kind it is functional. Particulars: time 2 day. More on the design: scale not given: the % may be the effect or the level left.

Data set [19] has as its system A2780cis. As to the kind of experiment: Antitumor activity against human A2780cis cells xenografted in female athymic NMRI mouse assessed as induction in atypical mitoses at 24 mg/kg,iv administered once for 1 day and measured after 8 hrs by H&E staining.
The subject of data set [20] is A2780cis. As to the kind of experiment: Antitumor activity against human A2780cis cells xenografted in female athymic NMRI mouse assessed as increase in necrosis at 24 mg/kg,iv administered once for 1 day and measured after 8 hrs by H&E staining.
Data set [21] has as its system A2780cis. Nature of the data set: Antitumor activity against human A2780cis cells implanted female athymic NMRI mouse model assessed as change in KNL1 total level at 24 mg/kg,iv administered for 1 day by immunohistochemical staining. In kind it is functional, organism-based. In short, it runs like this:
(§3)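 A2780cis tumors (2×10^6 cells in 100% Matrigel, s.c.) in female NMRI nude mice. Paclitaxel i.v. once at 24 mg/kg on day 1, started at ~52–60 mm2 tumor area. Tumors harvested 36 h after first treatment. Paraffin sections stained with rabbit anti-pThr875 KNL1 or anti-CASC5 (total KNL1), both 1:400. Positive pixels above background scored in three fields per slide.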

Data set [22] deals with A2780cis. As to the kind of experiment: Antitumor activity against human A2780cis cells xenografted in female athymic NMRI mouse assessed as increase in apoptosis at 24 mg/kg,iv administered once for 1 day and measured after 8 hrs by H&E staining.
In data set [23] the test system is A2780cis. Nature of the data set: Antitumor activity against human A2780cis cells implanted female athymic NMRI mouse model assessed as induction in KNL1 at Thr-875 phosphorylation at 24 mg/kg,iv administered once for 1 day by immunohistochemical staining. Type of data set: functional, organism-based. In short, it runs like this:
as §3

A further data set has as its system LU387. As to the kind of experiment: Antitumor activity against human LU387 cells xenografted female athymic NMRI mouse model assessed as reduction in tumor size at 20 mg/kg,iv administered twice daily intermittent for 1 days on/6 days off. The settings on record: time 7.0 day, in the assay text read “once daily” for “twice daily”. Type of data set: functional, organism-based. In short, it runs like this: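 LU387 patient-derived tumor fragments (4–5 mm) transplanted s.c. into the flank of nude mice. Treatment started at ~40 mm2. Paclitaxel i.v. at 20 mg/kg once weekly (1 on/6 off). Tumor area (longest diameter × perpendicular) measured by caliper two to three times weekly. T/C computed from end-of-study tumor areas; 8–10 mice/group.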

As for `COc1ccc(Oc2cc(NCCC(F)(F)F)c3ncc(-c4ccc(C(=O)NC5CC5)c(C)c4)n3n2)c(F)c1F` [BAY-1217389], the Activity result is recorded as “Non-Toxic” in data set [1], above 10% in data set [11], 60% in [16] and 80% in data set [18]. For the same molecule, the IC50 was 36 nM with Caov-3 cell line, above 300 nM in [8] and 3.3 nM in the data set with LXF-289 cell line. Also, the Vd in data set [2] is 2.7 L/kg; in data set [10] it was 2.2 L/kg. Also, the clearance is 13.7 mL/min/kg in data set [3] and 9 mL/min/kg in data set [7]. In addition, the MED amounted to 30% in the data set on SUM149PT and 60% with NCI-H1299. In addition, the half-life is 4.1 h in [4] and 7.8 h in data set [14]. Further, the results for the Tmax in [5] and in data set [6] were 1.5 h and 7 h, respectively. The T/C in data set [9] is given as 0.53. For the same molecule, the bioavailability in data set [12] came to 37%; in [15], 73%. For the same molecule, the Cmax is 74 ng/mL in data set [13] and 177 ng/mL in [17].
For `CC(=O)O[C@H]1C(=O)[C@@]2(C)[C@H]([C@H](OC(=O)c3ccccc3)[C@]3(O)C[C@H](OC(=O)[C@H](O)[C@@H](NC(=O)c4ccccc4)c4ccccc4)C(C)=C1C3(C)C)[C@]1(OC(C)=O)CO[C@@H]1C[C@@H]2O`, the outcome in the data set on A2780cis [19], in the data set with A2780cis [20], with A2780cis [21], in the data set with A2780cis [22], with A2780cis [23] and in the data set with LU387 was Active.
